Experiments:
LoVo [1] = assay: Cytotoxicity against human doxorubicin resistant LoVo cells after 48 hrs by SRB assay; type: functional; settings: for CC50: read-out: LC50 (the source's name)
Method in brief: (§1)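 Cells grown in RPMI 1640 with 10% FBS and penicillin/streptomycin at 37 °C and 5% CO₂, trypsinized, then seeded at 5 × 10³/well. After 18 h drug-free attachment, samples in DMSO/EtOH/PBS (0.5:0.5:99) were added for 48 h continuous exposure. Cells were fixed with cold TCA (1 h, 4 °C) and stained with SRB (10 min). Tris-solubilized stain read at 490 nm. Triplicate wells, mean ± SD; GI₅₀ derived.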

LoVo [2] = assay: Cytotoxicity against human LoVo cells after 48 hrs by SRB assay; type: functional; settings: for CC50: read-out: LC50 (the source's name)
[3] = Cytotoxicity against human IGROV-ET cells after 48 hrs by SRB assay; type: functional; settings: for CC50: read-out: LC50 (the source's name); method in brief: as §1
LNCaP = assay: Cytotoxicity against human LNcaP cells after 48 hrs by SRB assay; type: functional; settings: for CC50: read-out: LC50 (the source's name); method in brief: as §1
HeLa = assay: Cytotoxicity against human HeLa cells after 48 hrs by SRB assay; type: functional; settings: for CC50: read-out: LC50 (the source's name); method in brief: as §1
SK-BR-3 = assay: Cytotoxicity against human SKBR3 cells after 48 hrs by SRB assay; type: functional; settings: SK-BR-3, 48 h; for CC50: read-out: LC50 (the source's name); for GI50: read-out: GI50; method in brief: as §1
K562 = assay: Cytotoxicity against human K562 cells after 48 hrs by SRB assay; type: functional; settings: K562, 48 h; for CC50: read-out: LC50 (the source's name); method in brief: as §1
DU-145 = assay: Cytotoxicity against human DU145 cells after 48 hrs by SRB assay; type: functional, cell-based; settings: Homo sapiens, DU-145, 48 h; for CC50: read-out: LC50 (the source's name); for GI50: read-out: GI50; method in brief: as §1
[4] = Cytotoxicity against human IGROV cells after 48 hrs by SRB assay; type: functional; settings: for CC50: read-out: LC50 (the source's name); method in brief: as §1
A549 = assay: Cytotoxicity against human A549 cells after 48 hrs by SRB assay; type: functional, cell-based; settings: Homo sapiens, A549, 48 h; method in brief: as §1
PANC-1 = assay: Cytotoxicity against human PANC1 cells after 48 hrs by SRB assay; type: functional; settings: PANC-1, 48 h; for CC50: read-out: LC50 (the source's name); method in brief: as §1
HT-29 = assay: Cytotoxicity against human HT29 cells after 48 hrs by SRB assay; type: functional, cell-based; settings: Homo sapiens, HT-29, 48 h; for CC50: read-out: LC50 (the source's name); method in brief: as §1
SK-MEL-28 = assay: Cytotoxicity against human SK-MEL-28 cells after 48 hrs by SRB assay; type: functional, cell-based; settings: Homo sapiens, SK-MEL-28, 48 h; for CC50: read-out: LC50 (the source's name); for GI50: read-out: GI50; method in brief: as §1
[5] = Cytotoxicity against human HeLa-APL cells after 48 hrs by SRB assay; type: functional; method in brief: as §1

Row | SMILES | GI50 (LoVo [1]) | TGI (LoVo [1]) | CC50 (LoVo [1]) | CC50 (LoVo [2]) | GI50 ([3]; read-out: GI50) | CC50 [3] | GI50 (LNCaP) | TGI (LNCaP) | CC50 (LNCaP) | CC50 (HeLa) | CC50 (SK-BR-3) | CC50 (K562) | CC50 (DU-145) | GI50 ([4]; read-out: GI50) | CC50 [4] | LC50 (A549) | CC50 (PANC-1) | CC50 (HT-29) | CC50 (SK-MEL-28) | LC50 (concentration giving 50% net cell kill) [5] | further results
1 | C/C=C1\NC(=O)[C@H](Cc2ccccc2)NC(=O)[C@@H](C(C)C)NC(=O)[C@@H]([C@H](C)CC)NC(=O)[C@H](NC(=O)[C@H](NC(=O)[C@H](CCCN)NC(=O)[C@H]2CCCN2C(=O)[C@H](NC(=O)[C@@H](NC(=O)[C@@H](NC(=O)[C@H](NC(=O)CCCC(C)C)C(C)C)[C@@H](C)O)C(C)C)C(C)C)[C@H](C)CC)[C@@H](C)OC(=O)[C@H](C(C)C)NC1=O | 6030 nM | 7370 nM | 4080 nM | 5540 nM | 3760 nM | 2130 nM | 19300 nM | 20300 nM | 4920 nM | 1910 nM | 1690 nM | 4420 nM | 10600 nM | 73200 nM | 72400 nM | 1920 nM | 8900 nM | 3790 nM | 1770 nM | 2360 nM | TGI [3]: 4480 nM; TGI [4]: 106000 nM
2 | C/C=C1\NC(=O)[C@H](Cc2ccccc2)NC(=O)[C@@H](C(C)C)NC(=O)[C@@H]([C@H](C)CC)NC(=O)[C@H](NC(=O)[C@H](NC(=O)[C@H](CCCN)NC(=O)[C@H]2CCCN2C(=O)[C@H](NC(=O)[C@@H](NC(=O)[C@@H](NC(=O)[C@@H](CCCN)NC(=O)CCCC(C)C)[C@@H](C)O)C(C)C)C(C)C)[C@H](C)CC)[C@H](C)OC(=O)[C@H](C(C)C)NC1=O | – | – | 296 nM | 330 nM | 103 nM | 559 nM | 853 nM | 1170 nM | 950 nM | 1030 nM | 907 nM | 1910 nM | 1170 nM | 1130 nM | 382 nM | 3840 nM | 1760 nM | 4270 nM | 1160 nM | 965 nM | GI50 [3]: 806 nM; GI50 (HeLa): 1370 nM; TGI (HeLa): 1400 nM; TGI (SK-BR-3): 1770 nM; GI50 (SK-BR-3): 1720 nM; GI50 (K562): 877 nM; TGI (K562): 1120 nM; TGI (DU-145): 1270 nM; GI50 (DU-145): 1160 nM; GI50 [4]: 630 nM; GI50 (A549): 888 nM; GI50 (A549; read-out: GI50): 747 nM; GI50 (PANC-1): 1420 nM; TGI (PANC-1): 1240 nM; TGI (SK-MEL-28): 1150 nM; GI50 (SK-MEL-28): 1140 nM; GI50 [5]: 1100 nM; TGI [5]: 1070 nM
3 | C/C=C1\NC(=O)[C@H](Cc2ccccc2)NC(=O)[C@@H](C(C)C)NC(=O)[C@@H]([C@H](C)CC)NC(=O)[C@H](NC(=O)[C@H](NC(=O)[C@H](CCCN)NC(=O)[C@H]2CCCN2C(=O)[C@H](NC(=O)[C@@H](NC(=O)[C@@H](NC(=O)[C@@H](CC2CCCCC2)NC(=O)CCCC(C)C)[C@@H](C)O)C(C)C)C(C)C)[C@H](C)CC)[C@H](C)OC(=O)[C@H](C(C)C)NC1=O | 825 nM | 746 nM | 247 nM | 2180 nM | 1090 nM | 373 nM | 2980 nM | 3460 nM | 1720 nM | 917 nM | 4990 nM | 2340 nM | 1030 nM | 1270 nM | 401 nM | 1770 nM | 2440 nM | 2650 nM | 1230 nM | 1140 nM | GI50 (LoVo [2]): 2090 nM; TGI (LoVo [2]): 2130 nM; TGI [3]: 1230 nM; GI50 (HeLa): 1300 nM; TGI (HeLa): 1090 nM; TGI (SK-BR-3): 862 nM; GI50 (SK-BR-3): 789 nM; GI50 (K562): 2100 nM; TGI (K562): 3070 nM; TGI (DU-145): 1200 nM; GI50 (DU-145): 1410 nM; TGI [4]: 8320 nM; TGI (A549): 2180 nM; GI50 (A549; read-out: GI50): 1970 nM; GI50 (HT-29): 2010 nM; TGI (HT-29): 2310 nM; TGI (SK-MEL-28): 1470 nM; GI50 (SK-MEL-28): 1730 nM; GI50 [5]: 1450 nM; TGI [5]: 1290 nM

Source: ChEMBL document CHEMBL1156597, “Structure-activity relationship of kahalalide F synthetic analogues” (J Med Chem, 2008)
